From ChEMBL document CHEMBL5107994, “Biphenyl scaffold for the design of NMDA-receptor negative modulators: molecular modeling, synthesis, and biological activity” (RSC Med Chem, 2022) come the findings set out here.

For orientation: IC50 means the point on the concentration scale where inhibition reaches its midpoint. As a reminder, the inhibition is the share of the control response that was lost under treatment. For orientation: Emax means the maximal effect, on the per cent scale that the assay sets.

SMILES strings stand for the structures. Calls of active or inactive are those of the source. The rule behind the calls is not given here.

The target in experiment [1] is Glutamate NMDA receptor. Put plainly: Negative allosteric modulator activity at NMDA receptor in Wistar rat hippocampal CA1 neuronal membrane assessed as inhibition of NMDA and glycine induced current response by whole-cell patch clamp technique. The class given is cell membranes. The following applies: hippocampal ca1 neurone. An outline of the steps:
(§1)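 Acutely vibrodissociated CA1 pyramidal neurons from 13–18-day male Wistar rats, whole-cell recorded at –80 mV at room temperature. 100 μM NMDA + 10 μM glycine activated the receptors. Steady-state current block was measured across concentrations and fitted with the Hill equation for the concentration-inhibition relationship. At least four experiments, mean ± SD.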
In general terms: In patch-clamp work, channel activity is measured electrically.

Experiment [2] deals with T1, Glutamate NMDA receptor (Rattus norvegicus) (UniProt P35439+Q00959+Q00960+Q00961+Q62645+Q8VHN2+Q9R1M7). Put plainly: Negative allosteric modulator activity at NMDA receptor in Wistar rat hippocampal CA1 neuronal membrane assessed as inhibition of NMDA and glycine induced current response at 30 uM by whole-cell patch clamp technique. The class given is cell membranes. The following applies: Hippocampal CA1 neurone. The method in brief: (§2)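 Male Wistar rats, 13–18 d old. CA1 pyramidal neurons isolated from hippocampal slices by vibrodissociation. Whole-cell patch clamp at room temperature, holding potential –80 mV, with 70–80% series-resistance compensation. Currents evoked by 100 μM NMDA plus 10 μM glycine. Percent block of the steady-state current measured at each compound concentration. Means ± SD from at least four experiments.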

Experiment [3] addresses Glutamate NMDA receptor. Put plainly: Displacement of 3[H]ifenprodil from NMDA receptor in Wistar rat brain membrane incubated for 2 hrs by scintillation counting method. The class given is cell membranes. An outline of the steps:
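Rat hippocampal membranes prepared in HEPES/Tris pH 7.6 buffers with repeated EDTA washes, stored in liquid nitrogen. Incubated with [3H]-ifenprodil (40 nM working-solution aliquot) for 2 h at room temperature. Nonspecific binding measured with 10 μM unlabeled ifenprodil. Test compounds over 10^-8 to 10^-3 M. Filtration on polyethyleneimine-soaked GF/B filters, then scintillation counting. Each concentration run in triplicate and averaged.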

The target of experiment [4] is T1, Glutamate NMDA receptor (Rattus norvegicus). Put plainly: Negative allosteric modulator activity at NMDA receptor in Wistar rat hippocampal CA1 neuronal membrane assessed as inhibition of NMDA and glycine induced current response by measuring maximum efficacy by whole-cell patch clamp technique. The format is cell membranes. The following applies: Hippocampal CA1 neurone, filed as negative allosteric modulator. The method in brief:
as §1

Experiment [5] deals with Mus musculus. Put plainly: Antidepressant activity in ICR (CD-1) mouse assessed as decrease in immobility time at 160 mg/kg, po and measured after 1 hr by forced swim test. The format is functional, organism-based. An outline of the steps: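 Adult male ICR (CD-1) mice, 20–25 g, n=10 per group, dosed orally 1 h before a one-day forced swim test. Solutions were prepared on the day. Each mouse swam 5 min in a cylinder with at least 20 cm of water at 24–26°C, with fresh water per animal, and was videotaped. Total immobility (passive floating) was compared with an […] saline/5% DMSO group by Mann-Whitney U-test.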

The target of experiment [6] is T1, Glutamate NMDA receptor (Rattus norvegicus). Put plainly: Negative allosteric modulator activity at NMDA receptor in Wistar rat hippocampal CA1 neuronal membrane assessed as inhibition of NMDA and glycine induced current response at 0.03 uM by whole-cell patch clamp technique. The class given is cell membranes. The following applies: Hippocampal CA1 neurone. An outline of the steps: as §2

Experiment [7] has the same target. Put plainly: Negative allosteric modulator activity at NMDA receptor in Wistar rat hippocampal CA1 neuronal membrane assessed as inhibition of NMDA and glycine induced current response at 0.3 uM by whole-cell patch clamp technique. The class given is cell membranes. The following applies: Hippocampal CA1 neurone, filed as negative allosteric modulator. The method in brief:
as §2

The target is the same in experiment [8]. Put plainly: Negative allosteric modulator activity at NMDA receptor in Wistar rat hippocampal CA1 neuronal membrane assessed as inhibition of NMDA and glycine induced current response at 3 uM by whole-cell patch clamp technique. The class given is cell membranes. The following applies: Hippocampal CA1 neurone, filed as negative allosteric modulator. An outline of the steps: as §2

Turning to `OC(CNc1ccccc1)c1ccc(-c2ccccc2)cc1` (configuration not stated), the IC50 in experiment [1] is > 30 µM; in experiment [3] it was > 100 µM. The inhibition in experiment [2] (filed as negative allosteric modulator) worked out at 42%.
Turning to `C[C@H]([C@@H](O)c1ccc(O)cc1)N1CCC(Cc2ccccc2)CC1`, in experiment [4], the Emax was 62%.
In the case of `OC(COc1ccccc1)c1ccc(-c2ccccc2)cc1` (configuration not stated), the concentration for half-maximal inhibition (IC50) in experiment [1] is > 30 µM; in experiment [3], > 100 µM. Besides, in experiment [2], the inhibition was 37%.
The like results for `Oc1ccc(OCC(O)c2ccc(-c3ccccc3)cc2)cc1` (configuration not stated) were, in that order, > 30 µM, > 100 µM and 36%.
Turning to `CNCCC(Oc1ccc(C(F)(F)F)cc1)c1ccccc1` (configuration not stated), the outcome in experiment [5] was Active.
As to `CS(=O)(=O)Nc1cccc(NCC(O)c2ccc(-c3ccc(Br)cc3)cc2)c1` (configuration not stated), the IC50 was found to be 0.05 µM in experiment [1] and 1 µM in experiment [3]. Moreover, the Emax in experiment [4] was 78%.
With `NC(COc1cccc(O)c1)c1ccc(-c2ccccc2)cc1` (configuration not stated), the values for the IC50 in experiment [1] and in experiment [3] were 5 µM and 41 µM, respectively. The Emax in experiment [4] was found to be 65%.
For `CCNc1cccc(NCC(O)c2ccc(-c3ccccc3)cc2)c1` (configuration not stated), the IC50 in experiment [1] was > 30 µM; in experiment [3], > 100 µM. Moreover, the inhibition in experiment [2] was 10%.
Turning to `CS(=O)(=O)Nc1cccc(NCC(O)c2ccc(-c3ccccc3)cc2)c1` (configuration not stated), the IC50 in experiment [1] worked out at 0.1 µM; in experiment [3], 5.4 µM. Also, in experiment [4], the maximal effect (Emax) was found to be 83%. The inhibition was 25% in experiment [6], 61% in experiment [7] and 76% in experiment [8].
Turning to `Oc1cccc(NCC(O)c2ccc(-c3ccccc3)cc2)c1` (configuration not stated), the IC50 turned out to be 0.45 µM in experiment [1] and 4.2 µM in experiment [3]. Moreover, the maximal effect (Emax) in experiment [4] came out at 72%.
The like results for `Oc1cccc(OCC(O)c2ccc(-c3ccccc3)cc2)c1` (configuration not stated) were, in that order, 5 µM, 30 µM and 62%.
